EBV gp42 inh: inhibitors of Epstein-Barr virus glycoprotein 42; Fluorescence polarization binding assay, mP read-out; inhibition, % (tested at 21.74 µM); 0.42% of 220,000 active; AID 1085; in the data active = inhibition above about 50%
Target sequence (Q1HVG2 whole entry, looked up): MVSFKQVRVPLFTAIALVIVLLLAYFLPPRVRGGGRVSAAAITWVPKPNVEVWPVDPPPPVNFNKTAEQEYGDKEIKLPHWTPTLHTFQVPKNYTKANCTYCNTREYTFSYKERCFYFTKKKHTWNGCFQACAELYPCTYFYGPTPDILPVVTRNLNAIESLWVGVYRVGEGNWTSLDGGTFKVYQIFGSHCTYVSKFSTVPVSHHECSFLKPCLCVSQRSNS
VIM-2 inhibitor: inhibitors of Pseudomonas aeruginosa VIM-2 metallo-beta-lactamase | purified VIM-2, nitrocefin hydrolysis, epi-absorbance fluorescence | 0.89% of 290,000 active | inhibition, % at 5.6 µM;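 active = inhibition above the mean of all tested compounds plus 3 SD, cutoff set per screening run, cut at about 7.5% in these data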;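 note: red hydrolysis product quenches plate fluorescence so inhibitors raise well fluorescence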
MEX-5 binding: C. elegans MEX-5 TCR-2 RNA binding activity | AID 1832 | MEX-5/FITC-TCR2 RNA binding, fluorescence polarization; stronger effect = lower value | Q9XUB2 | 0.38% of 300,000 active | activity score (negative = inhibition of binding), % at 10 µM;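 active = inhibition past about -25% in most replicates, and total fluorescence under double the plate's negative control median, limit read from the data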
Target sequence (Q9XUB2 whole entry, looked up): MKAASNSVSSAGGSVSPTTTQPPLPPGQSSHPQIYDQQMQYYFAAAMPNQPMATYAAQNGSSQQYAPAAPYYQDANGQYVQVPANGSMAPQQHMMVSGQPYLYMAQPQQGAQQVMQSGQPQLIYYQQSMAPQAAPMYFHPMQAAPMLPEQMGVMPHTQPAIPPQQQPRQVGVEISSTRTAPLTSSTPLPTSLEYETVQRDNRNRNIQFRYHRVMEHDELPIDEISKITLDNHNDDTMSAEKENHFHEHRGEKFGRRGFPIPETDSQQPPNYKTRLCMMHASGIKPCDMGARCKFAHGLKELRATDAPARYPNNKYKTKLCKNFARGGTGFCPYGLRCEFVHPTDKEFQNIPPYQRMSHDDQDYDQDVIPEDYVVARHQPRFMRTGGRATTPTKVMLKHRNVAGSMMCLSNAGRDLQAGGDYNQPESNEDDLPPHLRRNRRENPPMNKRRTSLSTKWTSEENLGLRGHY
BCLXL inh: inhibitors of human Bcl-xL | 0.7% of 320,000 active | AID 2129 | inhibition, % at 10.9 µM | GST-Bcl-xL / FITC-Bim BH3 peptide fluorescence polarization | Q07817;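 active = inhibition above the mean of all tested compounds plus 3 SD, cutoff set per campaign, cut at about 30% in these data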;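 note: inhibitors lower millipolarization by displacing the labeled peptide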
IMP-1 inh: inhibitors of Pseudomonas aeruginosa IMP-1 metallo-beta-lactamase; purified IMP-1, nitrocefin hydrolysis, epi-absorbance fluorescence; inhibition, % at 5.6 µM; 0.45% of 290,000 active;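 active = inhibition above the mean plus 3 SD of all compounds in the same screening run, cut at about 4.5% in these data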
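system = purified recombinant IMP-1 beta-lactamase | amount = 0.2 nM IMP-1, as dispensed | medium = HEPES buffer pH 7.1 with ZnSO4 and Brij 35 | times = 25 °C, 15 min preincubation, 25 min reaction | detection = plate fluorescence quenching by hydrolysis product, ex 480/em 530 nm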
GLD-1 RNA inh: GLD-1-TGE RNA interaction inhibition (C. elegans); inhibition, % at 5.96 µM; purified GLD-1 + fluorescein TGE RNA, fluorescence polarization; 0.44% of 320,000 active; Q17339;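 active = percent inhibition above a per-plate cutoff, the plate mean of test compounds plus 3 SD, cut at about 30% in these data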
Large screens that a line does not name were inactive. Hits are enriched below; roughly 2.2% of the tested compounds scored in any of these assays.

Cc1ccc(CC2C(=O)N(c3ncccn3)C(=O)C2C)cc1 (stereo not drawn)	IMP-1 inh 4.9
Cc1ccc(CNC(=O)CN2C(=O)NC3(CC(C)CC(C)(C)C3)C2=O)cc1 (stereo not drawn)	none (no result: EBV gp42 inh, VIM-2 inhibitor, MEX-5 binding, IMP-1 inh)
CCN(CC)CC(=O)Nc1cc(N(C)C)nc2ccccc12	none
CCCn1c(=O)n(CC(=O)NCC2CCCO2)c(=O)c2c3c(sc21)COC(C)(C)C3 (stereo not drawn)	none (no result: EBV gp42 inh)
CC(=O)N1c2ccc(C)cc2C(c2ccccc2)CC1C (stereo not drawn)	IMP-1 inh 14 (no result: EBV gp42 inh)
CN1C(=O)/C(=C/c2cn(CC(=O)N3CCCCC3)c3ccccc23)c2ccccc21	MEX-5 binding -27
COc1ccc(C(=O)Nc2c(N)nc[nH]c2=O)cc1	none (no result: EBV gp42 inh, VIM-2 inhibitor, IMP-1 inh)
COc1cc(/C=C2/C(C)=C(C#N)c3nc(N)c(C#N)c(C)c32)ccc1OCC(=O)O	BCLXL inh 31.3
Cc1c(Cl)cnc(NC(=O)COC(=O)c2ccncc2)c1Cl	BCLXL inh 34 (no result: EBV gp42 inh, VIM-2 inhibitor, MEX-5 binding, IMP-1 inh)
CSc1nc(N2CCOCC2)c2sccc2n1	VIM-2 inhibitor 8.1
COc1cccc(NS(=O)(=O)c2ccc3c(c2)C2C=CCC2C(c2ccc(C(=O)O)cc2)N3)c1 (stereo not drawn)	MEX-5 binding -66.1, IMP-1 inh 22.3
CC1(C)CC=C(NNC(=O)c2cccnc2)C(=O)C1	GLD-1 RNA inh 67
COc1ccc(-c2nnc(-c3ccc(N(C)C)cc3)o2)cc1	none
O=C(NCc1ccccc1)C(c1ccccc1)N(C(=O)c1csnn1)C1CCCC1 (stereo not drawn)	none (no result: EBV gp42 inh)
Cc1ccc2nc3c(cc(C(N)=S)c(=N)n3CCCOC(C)C)c(=O)n2c1	VIM-2 inhibitor 7.9, BCLXL inh 38.7
CCCCc1c(O)nc(SCC(=O)c2ccccc2)[nH]c1=O	IMP-1 inh 11.8
O=C1c2ccccc2C(=O)N1/N=C/c1ccc(O)c(O)c1O	MEX-5 binding -53 (no result: BCLXL inh, GLD-1 RNA inh)
CCOC(=O)Cc1cc(=O)n(-c2nc3ccccc3s2)[nH]1	none
O=C(N/N=C/c1c(F)cccc1Cl)C(=O)N1CCCCCC1	none (no result: EBV gp42 inh)
CCCCn1c(N)c(Sc2ccccc2)c(=O)[nH]c1=O	IMP-1 inh 5.0 (no result: MEX-5 binding)
CSC1=NSC2=NC(=O)/C(=C/c3coc4ccc(O)cc4c3=O)C(=N)N12	EBV gp42 inh 63, MEX-5 binding inconclusive, BCLXL inh 52
Clc1ccc(N2COC3c4cccc5cccc(c45)C32)cc1 (stereo not drawn)	none
COc1ccc(-c2noc(CCC(=O)NCC3CCCO3)n2)cc1OC (stereo not drawn)	none (no result: EBV gp42 inh)
Cc1cc(C)c2cccc(N)c2n1	none
COCCCn1c(=O)c2sccc2n2c(CCCC(=O)NCc3cccc(OC)c3)nnc12	none (no result: EBV gp42 inh)
C[C@H]1CN([C@@H](C)CO)C(=O)c2cc(NC(=O)C3CCCCC3)ccc2O[C@H]1CN(C)C(=O)Nc1ccc2c(c1)OCO2	none (no result: EBV gp42 inh, VIM-2 inhibitor, MEX-5 binding, BCLXL inh, IMP-1 inh)
O=C(CCNC(=O)C1CCN(S(=O)(=O)c2ccc(F)cc2)CC1)NCc1ccc(Cl)cc1	none (no result: EBV gp42 inh)
CCCCn1c(N)c(-c2nc3ccccc3o2)c2c([N+](=O)[O-])nn(C)c(=O)c21	none
CCOC(=O)c1c(N2CCN(c3ccccc3)CC2)cc(C)nc1C	none (no result: EBV gp42 inh, BCLXL inh, GLD-1 RNA inh)
Cc1nnc(NC(=O)c2cc(S(=O)(=O)N3CCCCC3)ccc2Cl)s1	none (no result: EBV gp42 inh)
CC(C)Oc1ccc(/C=N/NC(=O)c2nnn(-c3nonc3N)c2CN(C)c2ccccc2)cc1	none (no result: EBV gp42 inh)
FC(F)(F)c1cc(Cl)c2nnc(-c3cccnc3)n2c1	none
CCn1cc(C(=O)NCc2ccco2)c(=O)c2cc(S(=O)(=O)N3CCCCCC3)ccc21	none
CCOC(=O)c1cnc(-n2cc(C)cn2)nc1NCc1ccc2c(c1)OCO2	VIM-2 inhibitor 8.1
CCOC(=O)Cn1nc(-c2ccccc2)c2ccccc2c1=O	IMP-1 inh 5.2
O=C(OCc1ccc(O)cc1)c1c(-c2ccsc2)oc2ccc(N3CCOCC3)cc12	none (no result: EBV gp42 inh)
COc1ccccc1/C=c1\sc2nc(-c3ccco3)nn2c1=O	none
CN1CCc2c(sc3c2C(=O)NC(c2cccs2)N3)C1 (stereo not drawn)	BCLXL inh 32
CCSC1=N/C(=C\c2ccc3c(c2)OCO3)C(=O)S1	none
Cc1sc2nc(COC(=O)c3cccc(OC(F)F)c3)[nH]c(=O)c2c1C	none
O=C1C(=O)N(CCCn2ccnc2)C(c2ccc([N+](=O)[O-])cc2)/C1=C(\O)c1ccc2c(c1)OCCO2 (stereo not drawn)	none (no result: EBV gp42 inh, VIM-2 inhibitor, MEX-5 binding, IMP-1 inh)
CC(O)c1nc2ccccc2n1CCCCOc1ccccc1 (stereo not drawn)	IMP-1 inh 37.6
O=C(Nc1nc2c(s1)CN(Cc1ccccc1)CC2)c1cccc(S(=O)(=O)N2CCc3ccccc32)c1	EBV gp42 inh 111, BCLXL inh 55
O=C(NCCOc1ccccc1)C1CCC(=O)N(CCCN2CCCC2=O)C1 (stereo not drawn)	none (no result: EBV gp42 inh)
Oc1ccc(C=Nc2cccc3ncccc23)c(O)c1	GLD-1 RNA inh 55
COC(=O)CSc1nnc(-c2ccco2)n1-c1ccc(C)cc1	IMP-1 inh 6.0
CSc1nc2[nH]c3c(c2c2ncnn12)CCCC3	VIM-2 inhibitor 11.3
CCOC(=O)N1CCC(NC(=O)c2cc3c(C)nc4ccccc4c3o2)CC1	none
C1=C(c2cc3ccccc3cn2)CCCC1	none (no result: EBV gp42 inh, VIM-2 inhibitor, MEX-5 binding, BCLXL inh, IMP-1 inh)
CC(=O)Nc1cc(C)nn1-c1nc(C)cc(C)n1	VIM-2 inhibitor 9.3
CCOC(=O)C1=C(C)OC(N)=C(C#N)C1c1cc(C)sc1C (stereo not drawn)	none
Cc1cc2ncn(S(=O)(=O)N3CCOCC3)c2cc1C	IMP-1 inh 4.5
Cc1ccc(C(=O)N2CCn3c(C)ccc3C2C)cc1 (stereo not drawn)	BCLXL inh 43
Oc1ccc(N=Nc2n[nH]c(-c3ccccc3)n2)cc1	MEX-5 binding -37.4
Cc1[nH]c(=S)c(C#N)c(C)c1CC(=O)c1ccc(Br)cc1	none (no result: EBV gp42 inh)
Cc1ccc2ccc3cccnc3c2n1	VIM-2 inhibitor 9.5 (no result: EBV gp42 inh)
Cc1ccc(CSc2ncnc3c2cnn3Cc2ccccc2)cc1	IMP-1 inh 6.7
CC(=O)N(C)c1ccc(N=Nc2c(C)[nH]n(C(N)=S)c2=O)cc1	MEX-5 binding -32
COc1cc(/C=C/C(=O)CC(=O)/C=C/c2ccc(O)c(OC)c2)ccc1O	IMP-1 inh 17.8
CCOC(=O)CSc1nnc(-c2ccco2)n1-c1ccc(C)cc1	none
CC(O)c1nc2ccc(C(=O)O)cc2[nH]1 (stereo not drawn)	IMP-1 inh 8.7
C=CCC(NC(C)c1ccccc1)c1ccco1 (stereo not drawn)	IMP-1 inh 8.4
CCS(=O)(=O)c1ccc2oc(=O)c(/C=C(\O)c3ccc(Cl)cc3)nc2c1	none
CCN(CC(=O)NC1CCS(=O)(=O)C1)c1ccc([N+](=O)[O-])cc1C#N (stereo not drawn)	none (no result: EBV gp42 inh, VIM-2 inhibitor, MEX-5 binding, IMP-1 inh)
COc1cccc(C(=O)Nc2nnc(CCS(=O)(=O)c3ccc(C)cc3)s2)c1	VIM-2 inhibitor 7.9 (no result: EBV gp42 inh)

Source: PubChem (several laboratories)
